Residue numbers refer to the chain shown, from its start. Blank lines part the entries; values can stand above or below the compound they belong to. The source made the active and inactive calls. No cut-off for these calls is given here.
Columns and labels:
[1] = Stability in human plasma assessed as compound remaining after 1 hr by HPLC analysis; type: ADME, cell-free; conditions: read-out: Stability
How it was run: (§1)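 Pooled normal human plasma pre-warmed 2 min at 37 °C, spiked from a 5.0 mM DMSO stock, run in duplicate. Aliquots taken at 0–120 min, quenched with ACN, centrifuged and filtered. Analysed by reverse-phase C18 HPLC; percent parent is peak area relative to the 0 min sample.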

[2] = system: Jurkat; assay: Effect on alpha-actin level in human Jurkat cells at 6 to 20 uM after 4 hrs by Western blot analysis; type: ADME, cell-based
How it was run: (§2)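 Log-phase HH or Jurkat cells at 70% confluence treated 4 h, harvested, lysed in RIPA with protease inhibitors. Protein normalised by BCA, run on 10% SDS-PAGE and blotted to PVDF. Probed with anti-actin–HRP (plus acetylated-tubulin and tubulin antibodies) and detected by chemiluminescence.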

[3] = Stability in human plasma assessed as compound remaining after 2 hrs by HPLC analysis; type: ADME, cell-free; conditions: read-out: Stability; how it was run: as §1
[4] = system: HH; assay: Effect on alpha-actin level in human HH cells at 6 to 20 uM after 4 hrs by Western blot analysis; type: ADME, cell-based; how it was run: as §2
[5] = Stability of the compound assessed as trypsin (unknown origin)-mediated drug degradation measured as compound remaining after 2 hrs by biochemical assay; type: ADME; conditions: human, read-out: Stability
[6] = target: Histone deacetylase 3 (Homo sapiens, UniProt O15379); assay: Inhibition of human recombinant HDAC3 using MAZ1600 as fluorogenic substrate measured every 5 mins by optimized homogenous fluorescence based assay
[7] = target: T1, Histone deacetylase 8 (Homo sapiens, UniProt Q9BY41); assay: Inhibition of human recombinant HDAC8 using MAZ1675 as fluorogenic substrate measured every 5 mins by optimized homogenous fluorescence based assay
T1 sequence (Q9BY41 whole entry): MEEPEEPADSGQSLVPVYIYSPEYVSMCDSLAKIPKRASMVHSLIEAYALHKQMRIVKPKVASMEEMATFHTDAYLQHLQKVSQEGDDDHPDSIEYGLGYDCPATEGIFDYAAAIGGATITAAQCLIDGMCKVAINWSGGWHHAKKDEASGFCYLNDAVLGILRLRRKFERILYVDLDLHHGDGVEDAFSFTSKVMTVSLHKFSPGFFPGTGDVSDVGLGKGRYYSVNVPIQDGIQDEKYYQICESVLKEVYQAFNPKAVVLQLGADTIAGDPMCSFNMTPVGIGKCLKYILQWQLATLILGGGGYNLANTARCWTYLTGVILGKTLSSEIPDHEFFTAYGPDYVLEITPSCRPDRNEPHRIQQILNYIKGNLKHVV

[8] = Cytotoxicity against mouse NIH/3T3 cells assessed as cell proliferation after 70 hrs by MTS assay; type: ADME, cell-based; conditions: NIH3T3, 70 h
[9] = system: HH; assay: Cytotoxicity against human HH cells assessed as cell proliferation after 70 hrs by MTS assay; type: functional, cell-based
[10] = target: T2, Histone deacetylase (Homo sapiens) (UniProt Q13547+O15379+Q9UBN7+Q92769+Q9UQL6+Q8WUI4+Q9BY41+Q96DB2+P56524+Q9UKV0+Q969S8); conditions: Jurkat, 6 to 20 uM
[11] = target: T2, Histone deacetylase (Homo sapiens); conditions: HH, 6 to 20 uM
[12] = target: T3, Protein deacetylase HDAC6 (Homo sapiens, UniProt Q9UBN7); assay: Inhibition of human recombinant HDAC6 using MAZ1600 as fluorogenic substrate measured every 5 mins by optimized homogenous fluorescence based assay
T3 sequence (Q9UBN7 whole entry): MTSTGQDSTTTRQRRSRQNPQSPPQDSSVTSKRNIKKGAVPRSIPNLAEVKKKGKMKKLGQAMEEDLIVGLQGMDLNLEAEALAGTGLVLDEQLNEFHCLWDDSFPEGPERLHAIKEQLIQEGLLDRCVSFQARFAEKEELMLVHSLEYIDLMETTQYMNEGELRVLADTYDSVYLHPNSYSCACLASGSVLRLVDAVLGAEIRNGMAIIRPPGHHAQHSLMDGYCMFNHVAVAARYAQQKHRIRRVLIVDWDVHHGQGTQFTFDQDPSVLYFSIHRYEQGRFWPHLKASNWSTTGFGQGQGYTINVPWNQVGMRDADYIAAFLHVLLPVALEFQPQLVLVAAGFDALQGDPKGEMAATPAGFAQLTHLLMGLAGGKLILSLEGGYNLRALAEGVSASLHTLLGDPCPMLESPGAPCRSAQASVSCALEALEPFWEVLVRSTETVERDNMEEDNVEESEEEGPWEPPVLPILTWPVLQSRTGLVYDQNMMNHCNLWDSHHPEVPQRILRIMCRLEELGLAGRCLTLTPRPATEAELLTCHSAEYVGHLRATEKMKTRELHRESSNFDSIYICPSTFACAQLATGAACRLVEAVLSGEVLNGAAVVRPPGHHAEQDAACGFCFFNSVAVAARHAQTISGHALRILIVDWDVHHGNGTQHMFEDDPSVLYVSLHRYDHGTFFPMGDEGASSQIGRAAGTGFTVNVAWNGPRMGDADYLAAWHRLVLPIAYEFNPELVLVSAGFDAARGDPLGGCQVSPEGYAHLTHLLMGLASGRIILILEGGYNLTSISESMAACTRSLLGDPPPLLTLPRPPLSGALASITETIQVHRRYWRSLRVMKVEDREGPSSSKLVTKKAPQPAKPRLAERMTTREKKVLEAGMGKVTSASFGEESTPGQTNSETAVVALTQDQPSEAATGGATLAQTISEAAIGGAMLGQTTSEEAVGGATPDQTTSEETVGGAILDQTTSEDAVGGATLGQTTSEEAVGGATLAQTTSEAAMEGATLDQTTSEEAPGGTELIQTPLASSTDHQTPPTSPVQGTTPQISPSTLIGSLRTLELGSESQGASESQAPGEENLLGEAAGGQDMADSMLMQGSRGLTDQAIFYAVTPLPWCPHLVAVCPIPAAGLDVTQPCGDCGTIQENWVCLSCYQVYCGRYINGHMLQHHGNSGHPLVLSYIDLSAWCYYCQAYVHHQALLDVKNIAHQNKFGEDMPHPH

[13] = target: T4, Histone deacetylase 8 (Homo sapiens) (UniProt Q9BY41); assay: Binding affinity to human wild type HDAC8 assessed as loss of activity measured with in 0.5 hrs by Fluor-de-Lys activity assay
T4 sequence (whole entry): T1 sequence (Q9BY41 whole entry)

[14] = system: Jurkat; assay: Cytotoxicity against human Jurkat cells assessed as cell proliferation after 70 hrs by MTS assay; type: functional, cell-based
[15] = target: Histone deacetylase 1 (Homo sapiens, UniProt Q13547); assay: Inhibition of human recombinant HDAC1 using MAZ1600 as fluorogenic substrate measured every 5 mins by optimized homogenous fluorescence based assay
[16] = target: Albumin (Bos taurus, UniProt P02769); assay: Stability of the compound assessed as bovine serum albumin-mediated drug degradation measured as compound remaining after 2 hrs by biochemical assay; type: ADME; conditions: cattle, read-out: Stability
[17] = target: Histone deacetylase 2 (Homo sapiens, UniProt Q92769); assay: Inhibition of human recombinant HDAC2 using MAZ1600 as fluorogenic substrate measured every 5 mins by optimized homogenous fluorescence based assay
[18] = target: T4, Histone deacetylase 8 (Homo sapiens)
[19] = Aqueous stability in 50 mM HEPES buffer at pH 7.4 by HPLC chromatogram; type: physicochemical
How it was run: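 Compound in 50 mM HEPES, pH 7.4, analysed by analytical HPLC right after preparation and again after 24 h at 37 °C, with no thiol present. Stability is read from the parent peak.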

[20] = target: T4, Histone deacetylase 8 (Homo sapiens); assay: Binding affinity to human wild type HDAC8 assessed as retention time for protein fragment after 60 mins of treatment in presence of trypsin (reference value: 84.5 mins)
How it was run: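 Recombinant human WT HDAC8 (1.7 μM) incubated with 12 equiv compound (20 μM) for 60 min at 37 °C. Protein isolated by SDS-PAGE, reduced (DTT, 56 °C) and alkylated (iodoacetamide), trypsin-digested overnight at 37 °C. Peptides separated on C18 with a 5–60% ACN gradient and detected by LC-MS/MS.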

[21] = target: T1, Histone deacetylase 8; assay: (§3) Reversible-time dependent inhibition of human wild type HDAC8 by Fluor-de-Lys activity assay; conditions: read-out: Ki(app)
[22] = target: T4, Histone deacetylase 8 (Homo sapiens); assay: as §3; conditions: TDE = time-dependent effect
[23] = system: T5, Histone deacetylase 8 (Homo sapiens), Q9BY41 [C153A]; assay: Time-dependent inhibition of human HDAC8 C153A mutant by Fluor-de-Lys activity assay
T5 sequence (whole entry): T1 sequence (Q9BY41 whole entry) with C153A
How it was run: (§4)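 Same as the wild-type method, but using the C153A HDAC8 mutant at 2 μM to start the reaction. Zn2+-reconstituted enzyme; 150 μM Fluor-de-Lys substrate with inhibitor at 30 °C, pH 8.0. Time-point aliquots quenched with trypsin/TSA. Product/substrate fluorescence ratio (ex 340, em 450/380 nm) gives progress curves.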

[24] = Retention time of the compound in HEPES buffer at pH 7.4 by LC-MS analysis in presence of GSH; type: physicochemical
How it was run: (§5)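 Compound incubated with GSH (2 mM, 2 equiv) in 50 mM HEPES, pH 7.4, for 2 h at 37 °C. Products resolved by analytical HPLC, with peak identities assigned by LC-MS from retention times.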

[25] = Retention time of the compound in HEPES buffer treated with SAHA-TAP at pH 7.4 by LC-MS analysis in presence of GSH; type: physicochemical; how it was run: as §5
[26] = system: HH; assay: Cytotoxicity against human HH cells assessed as cell proliferation at 50 uM after 70 hrs by MTS assay; type: functional, cell-based
How it was run: (§6)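 HH and Jurkat cells in RPMI 1640 + 10% FBS, seeded at 20 000 cells/well. Exposed directly to compound (0.5–128 μM) for 70 h. MTS reagent added for 4 h at 37 °C, absorbance at 490 nm. Each concentration run in triplicate, 2–3 trials.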

[27] = target: T4, Histone deacetylase 8 (Homo sapiens); assay: Binding affinity to human wild type HDAC8 assessed as loss of activity at 2 to 10 uM by Fluor-de-Lys activity assay
[28] = Cytotoxicity against mouse NIH/3T3 cells assessed as cell proliferation at 50 uM after 70 hrs by MTS assay; type: cell-based; conditions: nih3t3, 70 h
How it was run: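 NIH/3T3 cells in DMEM + 10% FBS, seeded at 5000 cells/well and allowed to attach for 16 h at 37 °C, 5% CO2. Then exposed to compound for 70 h. MTS reagent added for 2 h, absorbance at 490 nm. Triplicate wells, 2–3 trials.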

[29] = system: Jurkat; assay: Cytotoxicity against human Jurkat cells assessed as cell proliferation at 50 uM after 70 hrs by MTS assay; type: functional, cell-based; how it was run: as §6
[30] = system: T5, Histone deacetylase 8 (Homo sapiens), Q9BY41 [C153A]; assay: Binding affinity to human HDAC8 C153A mutant assessed as loss of activity at 2 to 10 uM by Fluor-de-Lys activity assay; how it was run: as §4
[31] = Prodrug activation assessed as GSH reactivity in HEPES buffer at pH 7.4 by LC-MS analysis; how it was run: as §5

Sequence of Histone deacetylase 2 (Q92769 whole entry): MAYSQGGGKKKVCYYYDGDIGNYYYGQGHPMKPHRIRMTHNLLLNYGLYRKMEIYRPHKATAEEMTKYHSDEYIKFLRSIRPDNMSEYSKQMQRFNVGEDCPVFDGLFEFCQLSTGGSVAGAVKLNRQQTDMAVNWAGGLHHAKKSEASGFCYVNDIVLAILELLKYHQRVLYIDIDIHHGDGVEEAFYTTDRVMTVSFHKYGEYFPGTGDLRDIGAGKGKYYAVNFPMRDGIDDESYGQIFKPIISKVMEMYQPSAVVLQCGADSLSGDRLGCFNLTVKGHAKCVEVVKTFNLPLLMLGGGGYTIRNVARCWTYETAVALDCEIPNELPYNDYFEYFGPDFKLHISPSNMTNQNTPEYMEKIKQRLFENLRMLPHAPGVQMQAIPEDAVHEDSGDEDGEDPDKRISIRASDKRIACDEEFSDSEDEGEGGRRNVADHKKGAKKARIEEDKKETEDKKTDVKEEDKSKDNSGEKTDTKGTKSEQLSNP
Sequence of Histone deacetylase 1 (Q13547 whole entry): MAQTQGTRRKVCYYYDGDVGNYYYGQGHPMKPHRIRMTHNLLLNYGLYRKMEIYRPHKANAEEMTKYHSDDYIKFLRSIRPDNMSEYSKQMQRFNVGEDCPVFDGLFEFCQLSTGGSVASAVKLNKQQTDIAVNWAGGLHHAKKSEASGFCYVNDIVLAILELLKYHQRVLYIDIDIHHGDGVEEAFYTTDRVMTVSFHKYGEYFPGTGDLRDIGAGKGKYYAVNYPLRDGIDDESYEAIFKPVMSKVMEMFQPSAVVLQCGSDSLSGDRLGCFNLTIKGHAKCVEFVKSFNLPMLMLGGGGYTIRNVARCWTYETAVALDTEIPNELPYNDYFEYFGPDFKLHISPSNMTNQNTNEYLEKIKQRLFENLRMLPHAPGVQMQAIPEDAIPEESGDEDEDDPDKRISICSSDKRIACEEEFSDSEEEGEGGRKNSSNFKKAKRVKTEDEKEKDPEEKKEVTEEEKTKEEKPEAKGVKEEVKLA
Sequence of Histone deacetylase 3 (O15379 whole entry): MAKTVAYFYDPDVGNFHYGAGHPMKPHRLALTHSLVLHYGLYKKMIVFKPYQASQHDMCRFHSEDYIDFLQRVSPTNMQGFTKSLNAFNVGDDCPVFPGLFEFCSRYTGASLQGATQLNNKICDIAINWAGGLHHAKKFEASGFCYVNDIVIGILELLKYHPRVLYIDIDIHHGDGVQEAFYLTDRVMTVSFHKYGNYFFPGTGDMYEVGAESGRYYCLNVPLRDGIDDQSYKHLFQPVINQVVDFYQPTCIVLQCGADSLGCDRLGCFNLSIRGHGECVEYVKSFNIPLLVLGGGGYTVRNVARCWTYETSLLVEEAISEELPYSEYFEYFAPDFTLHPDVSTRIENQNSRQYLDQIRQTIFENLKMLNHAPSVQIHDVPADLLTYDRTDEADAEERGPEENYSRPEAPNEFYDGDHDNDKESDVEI
Sequence of Albumin (P02769 whole entry): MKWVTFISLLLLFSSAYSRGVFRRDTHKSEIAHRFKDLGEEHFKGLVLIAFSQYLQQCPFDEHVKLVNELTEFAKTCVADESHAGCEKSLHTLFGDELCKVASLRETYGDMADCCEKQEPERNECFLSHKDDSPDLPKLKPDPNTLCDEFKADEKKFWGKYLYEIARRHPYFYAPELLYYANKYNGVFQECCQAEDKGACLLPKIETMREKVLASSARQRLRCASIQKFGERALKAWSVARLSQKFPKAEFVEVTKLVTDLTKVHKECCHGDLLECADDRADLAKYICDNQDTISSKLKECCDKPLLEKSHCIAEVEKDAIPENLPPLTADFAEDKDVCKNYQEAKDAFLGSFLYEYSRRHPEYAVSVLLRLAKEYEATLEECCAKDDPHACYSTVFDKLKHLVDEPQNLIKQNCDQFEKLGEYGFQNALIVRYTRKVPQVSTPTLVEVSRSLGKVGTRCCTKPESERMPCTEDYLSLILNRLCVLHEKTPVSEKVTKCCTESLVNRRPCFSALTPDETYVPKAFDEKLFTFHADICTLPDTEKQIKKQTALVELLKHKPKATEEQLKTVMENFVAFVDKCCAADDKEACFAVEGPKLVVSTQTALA

remaining at 1 h [1]: 72%
remaining at 2 h [3]: 52%
remaining at 2 h [5]: > 95%
IC50 [6]: 0.149 µM
IC50 [7]: 3.84 µM
inhibition [10]: Active
inhibition [11]: Active
IC50 [12]: 0.023 µM
inhibition [13]: Active
IC50 [15]: 0.371 µM
remaining at 2 h [16]: > 95%
IC50 [17]: 0.255 µM
K1/2 [18]: 8 µM
Stability [19]: > 97%
Retention time [20]: 88.5 min
Ki [21]: 7 µM
inhibition [22]: tde
TDI [23]: inactive
Retention_time [24]: 14.7 min
Structure (SMILES): CC1=C(C)C(=O)C(CONC(=O)CCCCCCC(=O)Nc2ccccc2)=C(C)C1=O
Activity [2]: Non-toxic
Activity [4]: Non-toxic
EC50 [8]: 9.37 µM
EC50 [9]: 3.38 µM
EC50 [14]: 6.05 µM

Retention_time [25]: 10.5 min
Structure (SMILES): C=C1C(=O)C(C)=C(C)C(=O)C1(C)SC[C@H](NC(=O)CC[C@H](N)C(=O)O)C(=O)NCC(=O)O (stereo partly drawn)

remaining at 2 h [3]: 55%
Retention_time [25]: 10.7 min
Structure (SMILES): O=C(CCCCCCC(=O)Nc1ccccc1)NO [VORINOSTAT]

inhibition [27]: inactive
IC50 [6]: > 10 µM
IC50 [7]: > 10 µM
IC50 [12]: > 10 µM
IC50 [15]: > 10 µM
IC50 [17]: > 10 µM
inhibition [30]: inactive
Activity [31]: Not Active
Structure (SMILES): O=C(CCCCCCC(=O)Nc1ccccc1)NOCc1ccccc1
inhibition [26]: inactive
Activity [28]: Non-toxic
inhibition [29]: inactive

Reference: ChEMBL document CHEMBL3576788, “Dual-Mode HDAC Prodrug for Covalent Modification and Subsequent Inhibitor Release” (J Med Chem, 2015)
